This passage reports cytotoxicity results from ChEMBL document CHEMBL4513216, “Probing the Open Global Health Chemical Diversity Library for Multistage-Active Starting Points for Next-Generation Antimalarials” (ACS Infect Dis, 2020).

A short description of the data set: Toxicity liver stage against HepG2, at 10uM. It counts as cell-based. On the set-up: test concentration 10 uM, cell line HepG2-A16-CD81EGFP. To be noted: human, HepG2-A16-CD81EGFP cells; read-out: INHIBITION
In a few lines:
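Uninfected HepG2-A16-CD81EGFP cells, 3 × 10^3 per well, 1536-well, plated on prespotted compound at 10 μM final, parasite-free screening media added to match infected plates; puromycin 10 μM positive, DMSO 0.5% negative; run in parallel with 48 h PbLuc assay at 37 °C, 5% CO2; viability by CellTiter-Glo luminescence, normalized to controls.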
For `CN1C(=O)CC[C@@H]2N(C(=O)CCc3cccnc3)CCCC[C@@]21C`, the cytotoxicity at 10 µM is 3.82%.

As to `O=C(Cn1ncc(N2CCNCC2)cc1=O)NCCc1ccc(F)cc1`, the cytotoxicity at 10 µM is 0.342%.

Turning to `CCN(CC)c1ncccc1CNCc1ccc(Cl)s1`, the cytotoxicity at 10 µM was found to be 10.6%.

Consider `CC(C)N(CC(C)(C)O)C(=O)NC1CC1`, for which the cytotoxicity at 10 µM amounted to 5.73%.

With `Cc1nn(C2CCCC2)c2nc(C(C)(C)CN3CCN(C)CC3)[nH]c12`, the cytotoxicity at 10 µM was -6.61%.

Regarding `Cc1oc(-c2nc(C#N)c(N(C)C)o2)cc1S(=O)(=O)N1CCCCCC1`, the cytotoxicity at 10 µM was -13.9%.

`CCc1nc(COc2ccc(N(C)C(C)=O)cc2)no1`: the cytotoxicity at 10 µM was -0.408%.

With `Cn1cc(CN2C[C@@H]3CCC[C@@H](OCc4cccnc4)[C@@H]3C2)cn1`, the cytotoxicity at 10 µM is -107%.

With `CC(=O)N1CCC(Nc2ccc(Br)cc2C#N)C1` (stereo unspecified), the cytotoxicity at 10 µM is 2.5%.

As to `Cc1nn2c(N3CCCC(C(N)=O)C3)cc(-c3ccccc3)nc2c1C` (stereo unspecified), the cytotoxicity at 10 µM is -4.45%.

Take `c1cnc(NCc2noc3c2CN(CCN2CCCC2)CC3)nc1`: the cytotoxicity at 10 µM is -7.36%.

For `CSc1ccccc1C(=O)N1C[C@@H](N(C)C)[C@H](c2ccc(C)cc2)C1`, the cytotoxicity at 10 µM is -7.02%.

For `Cc1ccc(CN2CC[C@H]3CO[C@H](CN(C)Cc4ccco4)[C@H]3C2)s1`, the cytotoxicity at 10 µM turned out to be 4.74%.

With `Cc1ccc2c(c1)C1(CCNCC1)CC2NC1CC1` (stereo unspecified), the cytotoxicity at 10 µM is -117%.

Turning to `CCSCCC(=O)Nc1ncn(Cc2ccccc2)n1`, the cytotoxicity at 10 µM was determined as 4.74%.

Turning to `CCOC(=O)C1CCN(C(=O)CN2CCCC2Cc2ccccc2)CC1` (stereo unspecified), the cytotoxicity at 10 µM was 12.7%.

Consider `O=c1c2cccc(F)c2ncn1CCN1CCNCC1`, for which the cytotoxicity at 10 µM was -0.812%.

As for `Cc1ccc(C(=O)N(C)Cc2cc(Br)cs2)c(=O)[nH]1`, the cytotoxicity at 10 µM was -0.782%.

Regarding `COCC1CN(C(=O)Nc2ccc(Cl)cc2Cl)CCO1` (stereo unspecified), the cytotoxicity at 10 µM was found to be 4.26%.

`CC(C)c1nn(C)c(N(C)C)c1CNCc1ccnc(N(C)C)c1`: the cytotoxicity at 10 µM amounted to 1.36%.

Turning to `COc1cc(-n2ccnc2-c2ccc(C(=O)O)s2)ccc1NC(C)=O`, the cytotoxicity at 10 µM was 2.74%.

Take `CN(C(=O)CN1CCC(c2cc3ccccc3[nH]2)CC1)C1CC1`: the cytotoxicity at 10 µM came to 1.95%.

On to `CCOCCCNC(=O)CCCC(=O)n1nc(C)c2ccccc21`, for which the cytotoxicity at 10 µM is -1.29%.

For the compound `Cc1nc2c(c(NC3CC3)n1)CCN(C(=O)CCc1cccnc1)CC2`, the cytotoxicity at 10 µM was -9.1%.

`CC(C)(O)CNc1ccc(C#N)c(C(F)(F)F)c1`: the cytotoxicity at 10 µM amounted to 1.23%.

In the case of `CCn1c(NCc2ccc(OC)cc2)nc2c(C)nn(C)c2c1=O`, the cytotoxicity at 10 µM came out at 4.23%.

On to `CN(C)c1cc(CNCc2ccc(N3CCOCC3)cc2)ccn1`, for which the cytotoxicity at 10 µM was found to be 23.3%.

Take `CS(=O)(=O)NCC1CCCN(C(=O)COCc2ccccc2)C1` (stereo unspecified): the cytotoxicity at 10 µM was -7.59%.

For `Cc1ccc(C(=O)NCCS(=O)(=O)Cc2ccccc2)c(C)c1`, the cytotoxicity at 10 µM is -5.09%.

Turning to `O=C(NCCNC(=O)c1ccc(Cl)cc1)NCCn1cccc1`, the cytotoxicity at 10 µM turned out to be 5.95%.

Consider `O=C1NC(c2ccccc2)=N[C@@]12CC[C@@H]1CN(Cc3nccs3)C[C@@H]12`, for which the cytotoxicity at 10 µM was found to be 6.37%.

Turning to `Cc1nnc(CN2CCN(C)C3(CCNC(=O)CC3)C2)s1` (stereo unspecified), the cytotoxicity at 10 µM was -8.22%.

Take `CNC(=O)CN(C(=O)c1ccc(SC)o1)c1cccc(F)c1`: the cytotoxicity at 10 µM came out at 10.3%.

As to `CN(C)CCN1CCC2(CCN(C(=O)c3ccncc3)CC2)C1=O`, the cytotoxicity at 10 µM worked out at 0.0515%.

On to `OCC1CCCN1c1cc(NCc2cccnc2)ncn1` (stereo unspecified), for which the cytotoxicity at 10 µM was -16.6%.

`Cc1[nH]c2c(F)cccc2c1CC(=O)N1CCC(NS(C)(=O)=O)CC1`: the cytotoxicity at 10 µM amounted to 7.58%.

With `CC(=O)Nc1nc(CN2CCCC2Cn2cc(C)cn2)cs1` (stereo unspecified), the cytotoxicity at 10 µM came out at 3.22%.

With `Cc1ccc(OCC(=O)NCc2ccco2)nc1`, the cytotoxicity at 10 µM is -0.224%.

As for `O=C(NCC1CCSCC1)N(CCCO)C1CCc2ccccc21` (stereo unspecified), the cytotoxicity at 10 µM turned out to be 5.77%.

As for `O=C(O)c1nnn(-c2ccc(OC(F)(F)F)cc2)c1-c1ccncc1`, the cytotoxicity at 10 µM is -5.85%.

For `CC(=O)N1CCN(C(=O)NC(C)C)CC2(CC(=O)N(C)C2)C1` (stereo unspecified), the cytotoxicity at 10 µM is -4.13%.

With `CCc1c(C)nc(N)nc1NCCSCc1[nH]cnc1C`, the cytotoxicity at 10 µM was 4.5%.

With `CS(=O)(=O)N1CCN(c2ccnc(N3CCCCC3)n2)CC1`, the cytotoxicity at 10 µM is -0.359%.

On to `COc1ccccc1OC1CN(C(=O)Cc2c(C)nc3ccccn23)C1`, for which the cytotoxicity at 10 µM is -2.27%.

`CC(CNCc1ccc(Br)cc1)Oc1ccccn1` (stereo unspecified): the cytotoxicity at 10 µM is 5.36%.

With `Cc1noc(C)c1-c1ccc(C2CCCN2C(=O)Cn2ccnc2)nc1` (stereo unspecified), the cytotoxicity at 10 µM was -10.2%.

Consider `Cc1ccc(-c2nnc(CN3CCCCC3Cn3cncn3)o2)cc1` (stereo unspecified), for which the cytotoxicity at 10 µM stood at 3.84%.

For `CC(C)CCN(C(=O)c1ccc(-n2ncc(C#N)c2N)cc1)C1CC1`, the cytotoxicity at 10 µM was -23.6%.

As to `c1csc(CN2CCO[C@H]3[C@H](OCCN4CCCC4)CC[C@@H]32)n1`, the cytotoxicity at 10 µM was -7.32%.

As to `Cc1occc(=O)c1OCc1noc(C(=O)NCC(C)C)n1`, the cytotoxicity at 10 µM stood at 6.43%.

`Cc1nc(-c2ccccc2)nc2c1CCN(Cc1nccn1C)CC2`: the cytotoxicity at 10 µM is -118%.

Turning to `CN1CCOC(CNCCOc2cccc(C#N)c2)C1` (stereo unspecified), the cytotoxicity at 10 µM stood at 7.56%.

As for `Cc1ccc(=O)n(CC(=O)N(C)Cc2csc(-c3cccs3)n2)n1`, the cytotoxicity at 10 µM came to 6.23%.

Take `CSc1ccc(NC(=O)NCc2nncn2C2CC2)cc1F`: the cytotoxicity at 10 µM came to 0%.

Consider `Cc1cc(NC2CCc3ncnn3C2)n2ncnc2n1` (stereo unspecified), for which the cytotoxicity at 10 µM was -18.4%.

As for `CC(C)CNC(=O)[C@H]1CCS(=O)(=O)[C@@H]2CN(Cc3cccc(Cl)c3)C[C@H]12`, the cytotoxicity at 10 µM is -7.06%.

With `CN1CC(C(=O)NCCc2ccc3c(c2)OCO3)CC1=O` (stereo unspecified), the cytotoxicity at 10 µM turned out to be 2.55%.

Turning to `CCc1csc(C2CCCN(C(=O)c3ncccn3)C2)n1` (stereo unspecified), the cytotoxicity at 10 µM was -1.92%.

For the compound `CC(C)c1n[nH]c(C2CN(C(=O)CCn3ccccc3=O)CCO2)n1` (stereo unspecified), the cytotoxicity at 10 µM came to 4.48%.

`CC1(C)O[C@@](C)([C@H]2CC3(CCN(c4ncccn4)CC3)CO2)CC[C@@H]1O`: the cytotoxicity at 10 µM was 4.98%.

Turning to `O=S(=O)(CCN1CCOC(Cn2cccn2)C1)c1ccccc1` (stereo unspecified), the cytotoxicity at 10 µM is -0.165%.

Consider `COc1ncccc1NC(=O)N(C1CC1)C(C)C(C)C` (stereo unspecified), for which the cytotoxicity at 10 µM was 8.42%.

On to `CC(O)(CN1CCN(CCO)CC1)c1cccc(C(F)(F)F)c1` (stereo unspecified), for which the cytotoxicity at 10 µM was -17.5%.

Consider `CC(=O)NC(C)CC(=O)NCc1cccnc1Oc1ccccc1C` (stereo unspecified), for which the cytotoxicity at 10 µM was determined as 11.4%.

As for `CC(C)C(NC(=O)NCc1cccnc1N(C)C)c1cccs1` (stereo unspecified), the cytotoxicity at 10 µM is -1.86%.

For the compound `O=C(c1coc(COc2cccc3cnccc23)n1)N1CCCCCC1`, the cytotoxicity at 10 µM is -128%.

For `CCN1CC2(CCN(Cc3nc(CSC)no3)CC2)CC1=O`, the cytotoxicity at 10 µM is -1.41%.

In the case of `COc1cc(C2SCC(=O)Nc3[nH]ncc32)cc(OC)c1OC` (stereo unspecified), the cytotoxicity at 10 µM worked out at 8.49%.

With `CCCc1nc(C)cc(NCc2ccc(S(N)(=O)=O)cc2)n1`, the cytotoxicity at 10 µM was 10.3%.

With `CC(C)Oc1ccccc1C(=O)NC1CC(=O)N(CC(F)(F)F)C1` (stereo unspecified), the cytotoxicity at 10 µM was found to be 4.37%.

`CC1CN(C(=O)C2(c3cccc(F)c3)CCOCC2)CCO1` (stereo unspecified): the cytotoxicity at 10 µM was 4.89%.

As to `Cc1cccc(CNC(=O)Nc2cc(C(F)(F)F)c[nH]c2=O)n1`, the cytotoxicity at 10 µM is 0.488%.

As for `CC(C)c1nccn1CCn1cnc2ccsc2c1=O`, the cytotoxicity at 10 µM is 4.4%.

As to `CC(C)Nc1cc(N2CCCC3(CN(C)C(=O)O3)C2)ncn1` (stereo unspecified), the cytotoxicity at 10 µM was -53%.

As for `Cc1[nH]c2ccc(Cl)cc2c1CCNc1ncnc2c1CCNC2`, the cytotoxicity at 10 µM turned out to be 22.4%.

On to `COc1ccc(C(=O)C2CCCN(c3cnccn3)C2)c(C)c1` (stereo unspecified), for which the cytotoxicity at 10 µM is -2.69%.

On to `COCCN1CCC2(COCc3cnc(N(C)C)nc32)C1` (stereo unspecified), for which the cytotoxicity at 10 µM stood at 1.39%.

For `Cc1cccnc1N1CCN(C(=O)CCc2ccccn2)CC1`, the cytotoxicity at 10 µM is -12.1%.

`Cc1ccc(C)c(S(=O)(=O)NCCC(=O)NCc2ccoc2)c1`: the cytotoxicity at 10 µM is -11.5%.

Regarding `COCCN(C)Cc1cn(C)nc1-c1ccc2c(c1)OCCO2`, the cytotoxicity at 10 µM is -0.65%.

As for `N#Cc1cccc(NC(=O)N2CCCC(N3CCCC3=O)C2)c1` (stereo unspecified), the cytotoxicity at 10 µM was determined as 7.92%.

On to `CCC(=O)N1CCC2(COCc3cnc(NCc4ccco4)nc32)C1` (stereo unspecified), for which the cytotoxicity at 10 µM is -12.9%.

As to `CC1(C)OCC(CNC(=O)c2cnn(-c3cccc(Cl)c3Cl)c2N)O1` (stereo unspecified), the cytotoxicity at 10 µM is 1.93%.

Regarding `COCC1CN(Cc2ccoc2)Cc2nn(CC3CC3)cc21` (stereo unspecified), the cytotoxicity at 10 µM is -2.24%.

Take `Cc1cnc(C(=O)N2CCN(c3ncc4c(n3)CCOC4)CC2)cn1`: the cytotoxicity at 10 µM worked out at 4.91%.

As to `CC(=O)NC1CCCN(C(=O)NCc2cccnc2)C1` (stereo unspecified), the cytotoxicity at 10 µM was -10.5%.

As for `Cc1noc(C)c1CN1CCC(c2nc3cc(Cl)ccc3o2)CC1`, the cytotoxicity at 10 µM is -4.22%.

In the case of `Cc1occc1C(=O)N1CCC2(CC1)NC(=O)CC2c1cnn(C)c1` (stereo unspecified), the cytotoxicity at 10 µM was -4.99%.

For `O=C(CN1CC(c2nc(-c3ccco3)no2)C1)NCc1ccc(F)cc1`, the cytotoxicity at 10 µM is -5.07%.

Turning to `O=C(NCc1cnc2n1CCN(Cc1ccsc1)CC2)C1CCC1`, the cytotoxicity at 10 µM is -2.53%.

For `CN(Cc1cnn(C)c1)C(=O)NC1CCC(O)CC1` (stereo unspecified), the cytotoxicity at 10 µM was -14.7%.

For `Cn1cc(CN2CCC(c3cc(COc4ccc(Cl)cc4)[nH]n3)C2)cn1` (stereo unspecified), the cytotoxicity at 10 µM worked out at 0.0085%.

For `Cc1nc2cc(=O)[nH]n2c(C)c1CC(=O)NCc1ccc(C#N)cc1`, the cytotoxicity at 10 µM is -3.34%.

For the compound `Cc1nnc(NC(=O)NC2CCCc3c2cnn3CCO)s1` (stereo unspecified), the cytotoxicity at 10 µM was found to be 6.66%.

In the case of `c1nc2c(c(NC3COC4(CCCC4)C3)n1)CCNCC2` (stereo unspecified), the cytotoxicity at 10 µM is 0.383%.

Turning to `Cc1cc(N2CCC3(CCCN(C4CCOCC4)C3=O)C2)ccn1` (stereo unspecified), the cytotoxicity at 10 µM is -134%.
